Test results published in ChEMBL document CHEMBL1149790, “Synthesis of some novel thiourea derivatives obtained from 5-[(4-aminophenoxy)methyl]-4-alkyl/aryl-2,4-dihydro-3H-1,2,4-triazole-3-thiones and evaluation as antiviral/anti-HIV and anti-tuberculosis agents” (Eur J Med Chem, 2008).
≈ marks a conversion by molar mass, not a printed value.

Experiments:
[1] = Cytotoxicity against human E6SM cells; assay type: cell-based; details: E6SM cells
How it was run: (§1)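 Uninfected cell cultures exposed to test compounds alongside antiviral assays; minimum cytotoxic concentration (MCC) = concentration causing a microscopically detectable alteration of cell morphology.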

[2] = Cytotoxicity against human HEL cells assessed as alteration of cell morphology; assay type: cell-based; how it was run: as §1
Human alphaherpesvirus 1 [3] = assay: Antiviral activity against HSV1 KOS in human E6SM cells assessed as reduction of virus-induced cytopathogenicity; assay type: functional; details: Human alphaherpesvirus 1, KOS
How it was run: (§2)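 Confluent cell monolayers (E6SM, HEL, HeLa or Vero, per line) inoculated with 100 CCID50 virus; 1 h adsorption, residual virus removed, then incubated with compound at 400, 200, 100 … µg/ml. Cytopathicity scored once complete in untreated virus controls; MIC = concentration inhibiting virus-induced cytopathicity.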

Human alphaherpesvirus 1 [4] = assay: Antiviral activity against HSV1 KOS in human HEL cells assessed as reduction of virus-induced cytopathogenicity; assay type: functional; details: Human alphaherpesvirus 1, KOS; how it was run: as §2
Human alphaherpesvirus 2 [5] = assay: Antiviral activity against HSV2 G in human E6SM cells assessed as reduction of virus-induced cytopathogenicity; assay type: functional; details: Human alphaherpesvirus 2, G; how it was run: as §2
Human alphaherpesvirus 2 [6] = assay: Antiviral activity against HSV2 G in human HEL cells assessed as reduction of virus-induced cytopathogenicity; assay type: functional; details: Human alphaherpesvirus 2, G; how it was run: as §2
[7] = system: Vesicular stomatitis virus; assay: Antiviral activity against in Vesicular stomatitis virus in human E6SM cells assessed as reduction of virus-induced cytopathogenicity; assay type: functional; how it was run: as §2
[8] = system: Vesicular stomatitis virus; assay: Antiviral activity against in Vesicular stomatitis virus in human HEL cells assessed as reduction of virus-induced cytopathogenicity; assay type: functional; how it was run: as §2
Human alphaherpesvirus 1 [9] = assay: Antiviral activity against thymidine kinase deficient and acyclovir resistant HSV1 KOS in human E6SM cells assessed as reduction of virus-induced cytopathogenicity; assay type: functional; details: Human alphaherpesvirus 1, KOS; how it was run: as §2
Human alphaherpesvirus 1 [10] = assay: Antiviral activity against thymidine kinase deficient and acyclovir resistant HSV1 KOS in human HEL cells assessed as reduction of virus-induced cytopathogenicity; assay type: functional; details: Human alphaherpesvirus 1, KOS; how it was run: as §2
[11] = Cytotoxicity against human HEL cells assessed as reduction of cell growth; assay type: cell-based
How it was run: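 HEL cells; CC50 = compound concentration reducing cell growth by 50%.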

[12] = system: Human immunodeficiency virus 1; assay: Antiviral activity against HIV1 3B in human MT4 cells assessed as protection against virus-induced cytopathogenicity by MTT assay; assay type: functional, organism-based; design: Activity: concentration or dose not given beside the values; details: for IC50: Human immunodeficiency virus 1, 3B, MT4
How it was run: (§3)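 MT-4 cells at 6 × 10⁵ cells/ml infected with HIV-1 IIIB or HIV-2 ROD at 100–300 CCID50; compounds in serial five-fold dilutions, triplicate mock- and virus-infected wells. MTT viability read at 540 and 690 nm after 5 days, median OD of three wells; EC50 = 50% protection from viral cytopathic effect.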

[13] = system: Human immunodeficiency virus 2; assay: Antiviral activity against HIV2 ROD in human MT4 cells assessed as protection against virus-induced cytopathogenicity by MTT assay; assay type: functional, organism-based; design: Activity: concentration or dose not given beside the values; details: for IC50: Human immunodeficiency virus 2, ROD, MT4; how it was run: as §3
[14] = Cytotoxicity against human MT4 cells by MTT assay; assay type: cell-based
How it was run: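 Mock-infected MT-4 cells (6 × 10⁵ cells/ml) with serial five-fold compound dilutions in triplicate; MTT reduction read at 540 and 690 nm after 5 days, median OD of three wells; CC50 = concentration reducing OD540 of mock-infected control by 50%.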

[15] = Cytotoxicity against human HeLa cells; assay type: cell-based; how it was run: as §1
[16] = system: Vesicular stomatitis virus; assay: Antiviral activity against vesicular stomatitis virus in human HeLa cells assessed as inhibition of virus-induced cytopathogenicity; assay type: functional; how it was run: as §2
Coxsackievirus B4 [17] = assay: Antiviral activity against Coxsackie virus B4 in human HeLa cells assessed as inhibition of virus-induced cytopathogenicity; assay type: functional; details: Enterovirus B; how it was run: as §2
[18] = system: Respiratory syncytial virus; assay: Antiviral activity against respiratory syncytial virus in human HeLa cells assessed as inhibition of virus-induced cytopathogenicity; assay type: functional; how it was run: as §2
Vero = assay: Cytotoxicity against african green monkey Vero cells; assay type: cell-based; details: chlorocebus sabaeus; how it was run: as §1
Coxsackievirus B4 [19] = assay: Antiviral activity against Coxsackie virus B4 in african green monkey Vero cells assessed as reduction of virus-induced cytopathogenicity; assay type: functional; details: Enterovirus B; how it was run: as §2
Punta Toro virus = assay: Antiviral activity against Punta Toro virus in african green monkey Vero cells assessed as reduction of virus-induced cytopathogenicity; assay type: functional; how it was run: as §2
Human respirovirus 3 = assay: Antiviral activity against Parainfluenza 3 virus in african green monkey Vero cells assessed as reduction of virus-induced cytopathogenicity; assay type: functional; how it was run: as §2
[20] = system: Mammalian orthoreovirus 1; assay: Antiviral activity against Reo virus 1 in african green monkey Vero cells assessed as reduction of virus-induced cytopathogenicity; assay type: functional; how it was run: as §2
Sindbis virus = assay: Antiviral activity against Sindbis virus in african green monkey Vero cells assessed as reduction of virus-induced cytopathogenicity; assay type: functional; how it was run: as §2

| Structure (SMILES) | MCC [1] [µg/mL] | MCC [2] [µg/mL] | MIC (Human alphaherpesvirus 1 [3]) [µg/mL] | MIC (Human alphaherpesvirus 1 [4]) [µg/mL] | MIC (Human alphaherpesvirus 2 [5]) [µg/mL] | MIC (Human alphaherpesvirus 2 [6]) [µg/mL] | MIC [7] [µg/mL] | MIC [8] [µg/mL] | MIC (Human alphaherpesvirus 1 [9]) [µg/mL] | MIC (Human alphaherpesvirus 1 [10]) [µg/mL] | Activity [12] [%] | IC50 [12] [µg/mL] | Activity [13] [%] | IC50 [13] [µg/mL] | CC50 [14] [µg/mL] | MCC [15] [µg/mL] | MIC [16] [µg/mL] | MIC (Coxsackievirus B4 [17]) [µg/mL] | MIC [18] [µg/mL] | Activity (Vero) | other results |
| --- | --- | --- | --- | --- | --- | --- | --- | --- | --- | --- | --- | --- | --- | --- | --- | --- | --- | --- | --- | --- | --- |
| Nc1nc2c(ncn2COCCO)c(=O)[nH]1 [ACYCLOVIR] | > 400 | > 400 | 0.384 (≈ 1.71 µM) | 0.384 (≈ 1.71 µM) | 0.384 (≈ 1.71 µM) | 0.384 (≈ 1.71 µM) | > 400 | > 400 | 48 (≈ 213 µM) | 48 (≈ 213 µM) |  |  |  |  |  |  |  |  |  |  | CC50 [11]: 200 µg/mL (≈ 888 µM) |
| C=CCn1c(-c2ccc(NC(=S)NC)cc2)n[nH]c1=S | 400 | 400 | 240 (≈ 786 µM) | 240 (≈ 786 µM) | 240 (≈ 786 µM) | 240 (≈ 786 µM) | > 80 | > 80 | 240 (≈ 786 µM) | 240 (≈ 786 µM) | 9 | > 80.9 | 0 | > 80.9 | 80.9 (≈ 265 µM) | 400 | > 80 | > 80 | > 80 | >= 80 ug ml-1 | MIC (Coxsackievirus B4 [19]): > 80 µg/mL; MIC (Punta Toro virus): > 80 µg/mL; MIC (Human respirovirus 3): > 80 µg/mL; MIC [20]: > 80 µg/mL; MIC (Sindbis virus): > 80 µg/mL |
| CCCCCCNC(=S)Nc1ccc(-c2n[nH]c(=S)n2CC)cc1 | 400 | 400 | > 80 | > 80 | > 80 | > 80 | > 80 | > 80 | > 80 | > 80 | 21 | > 2.58 | 3 | > 2.58 | 2.58 (≈ 7.1 µM) | ≥ 400 | > 400 | > 400 | > 400 | 400 µg/mL | MIC (Coxsackievirus B4 [19]): > 80 µg/mL; MIC (Punta Toro virus): > 80 µg/mL; MIC (Human respirovirus 3): > 80 µg/mL; MIC [20]: > 80 µg/mL; MIC (Sindbis virus): > 80 µg/mL |
| S=C(Nc1ccccc1)Nc1ccc(-c2n[nH]c(=S)n2-c2ccccc2)cc1 | ≥ 80 | ≥ 80 | > 80 | > 80 | > 80 | > 80 | > 80 | > 80 | > 80 | > 80 | 25 | > 28.6 | 0 | > 28.6 | 28.6 (≈ 70.8 µM) | 80 | > 80 | > 80 | > 80 | 80 µg/mL | MIC (Coxsackievirus B4 [19]): > 16 µg/mL; MIC (Punta Toro virus): > 16 µg/mL; MIC (Human respirovirus 3): > 16 µg/mL; MIC [20]: > 16 µg/mL; MIC (Sindbis virus): > 16 µg/mL |
| CNC(=S)Nc1ccc(-c2nnc(SCc3ccccc3)n2C)cc1 | ≥ 16 | ≥ 16 | > 16 | > 16 | > 16 | > 16 | > 16 | > 16 | > 16 | > 16 | 2.5 | > 75.4 | 6 | > 75.4 | 75.4 (≈ 204 µM) | 80 | > 16 | > 16 | > 16 | 80 µg/mL | MIC (Coxsackievirus B4 [19]): > 16 µg/mL; MIC (Punta Toro virus): > 16 µg/mL; MIC (Human respirovirus 3): > 16 µg/mL; MIC [20]: > 16 µg/mL; MIC (Sindbis virus): > 16 µg/mL |
| C=CCNC(=S)Nc1ccc(-c2n[nH]c(=S)n2C)cc1 | 400 | 400 | 240 (≈ 786 µM) | 240 (≈ 786 µM) | 240 (≈ 786 µM) | 240 (≈ 786 µM) | > 80 | > 80 | 240 (≈ 786 µM) | 240 (≈ 786 µM) | 9.5 | > 78.2 | 1 | > 78.2 | 78.2 (≈ 256 µM) | 400 | > 80 | > 80 | > 80 | 400 µg/mL | MIC (Coxsackievirus B4 [19]): > 80 µg/mL; MIC (Punta Toro virus): > 80 µg/mL; MIC (Human respirovirus 3): > 80 µg/mL; MIC [20]: > 80 µg/mL; MIC (Sindbis virus): > 80 µg/mL |
